Yeast growth tox: Compounds toxic to wild-type S. cerevisiae growth; A595 turbidity, 16 h; growth inhibition, % at 25 µM (by protocol); AID 685; 0.3% of 30,000 active;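 active = mutant and wild-type yeast strains alike exhibit over 30% growth inhibition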
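Schedule: 16 h growth with compound, 30 °C. System: yeast, wild-type or eIF2Bepsilon-R284H mutant. Doses: one dose, 25 µM compound[…]. Buffer or medium: YPD. Signal: turbidity measured as absorbance at 595 nm. Read-out basis: growth inhibition (%) versus cell controls and blanks.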
Yeast eIF2B: modulators of yeast eIF2B activity. 0.91% of 27,000 active. S. cerevisiae eIF2B-epsilon R284H, GCN4-lacZ luminescence. inhibition, % at 25 µM (by protocol). AID 688;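 active = mutant luminescence inhibited past about 50% while wild type luminescence and mutant growth stay under set limits, limit read from the data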
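Times: 16 h growth with compound at 30 °C, 90 min Beta-Glo step; Assay system: yeast eIF2B-epsilon R284H mutant carrying GCN4–beta-galactosidase fusion; Measure: % inhibition of reporter signal and growth versus controls; Dosing: one concentration, 25 µM, 0.25% DMSO; Buffer or medium: YPD yeast growth medium; Measured by: Beta-Glo luminescence plus absorbance at 595 nm.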
Of the large screens only hits and unclear results are named; the others gave an inactive call. A selection: hits, their analogues and other compounds. The true share with any hit is near 1%.

COc1ccc(C2SCC(=O)N2CC23CC4CC(CC(C4)C2)C3)cc1 (stereo unspecified)	none
COc1ccc(OCC(=O)Nc2ccc(N3CCOCC3)cc2)cc1	none
CC(=O)Oc1ccc(NC(=O)Cc2ccccc2)cc1	Yeast eIF2B 58.3
CCCn1c(=O)n(C)c(=O)c2c(SCC(=O)NCc3ccco3)nc(C3CC3)nc21	none
Cc1ccc(NC(=O)CSC2=C(C#N)C(c3ccco3)C3=C(CCCC3=O)N2)cc1 (stereo unspecified)	none
Cc1nn(-c2ccccc2)c2c1C(c1c(C)[nH]c(C#N)c1C)C(C#N)=C(N)O2 (stereo unspecified)	Yeast eIF2B 52.7
CCOC(=O)C(C)CC(C)C(=O)N1CCOCCOCCN(C(=O)C(C)CC(C)C(=O)OCC)CCOCC1 (stereo unspecified)	none
CCCc1ccc(Oc2c(-c3ccc(O)c(C)c3O)n[nH]c2C)cc1	Yeast growth tox 81.4
FC(F)(F)C1CC(c2cccs2)Nc2ncnn21 (stereo unspecified)	none
CCC(=O)Nc1ccc(Nc2ccccc2)cc1	none
COC(=O)Cn1c2ccc(OC)cc2c2nc3ccccc3nc21	Yeast eIF2B 53
Cn1ccnc1Sc1nc2ccccc2nc1NS(=O)(=O)c1ccccc1	none
COC(=O)COc1ccc(S(=O)(=O)NCCC2=CCCCC2)cc1Cl	none
CCCCCCCCCCn1c2c(c(=N)c3c1CCC3)CCC2	Yeast growth tox 79 (no result: Yeast eIF2B)
O=C1CC(N2CCN(c3nc4ccccc4s3)CC2)C(=O)N1Cc1cccs1 (stereo unspecified)	Yeast growth tox 73
CC(=O)Oc1ccc2c(C)cc(=O)oc2c1	none
CC(C)(C)C(=O)C(Cc1ccccc1)n1cncn1 (stereo unspecified)	Yeast growth tox 62
COc1cc(OC)cc(-n2nc(C(=O)N3CC(C)CC(C)C3)c3ccccc3c2=O)c1 (stereo unspecified)	none
C(=C\c1ccccc1)/C=N/n1cnnc1	none
Fc1ccc(-c2cc3nc(-c4ccccc4)cc(N4CCN(CCN5CCOCC5)CC4)n3n2)cc1	Yeast growth tox 31
COc1ccc(CC(=O)Nc2ccc(N3CCN(c4ccc(OC)cc4)CC3)c(C#N)c2)cc1	Yeast eIF2B 53
CCCC(C(=O)c1ccccc1)n1cncn1 (stereo unspecified)	none
COC(=O)N/N=C(\C)c1ccccc1Br	none
Cc1nnc2sc(-c3ccncc3)nn12	Yeast eIF2B 64
c1ccc(CN2CCN(c3ncccn3)CC2)nc1	none
Cn1c(=O)[nH]c(=O)c2c1nc(Br)n2Cc1ccccc1Cl	none
Cc1cc(N2CCOCC2)n2ncc(-c3ccccc3)c2n1	none
COc1ccc2c(c1)CCc1c(C(=O)N3CCCc4ccccc43)noc1-2	none
COC(=O)C(C)Oc1ccc(=O)[nH]n1 (stereo unspecified)	none (no result: Yeast growth tox)
Cc1[nH][nH]c(=O)c1C(c1ccc(-c2ccc(Cl)c(Cl)c2)o1)c1c(C)[nH][nH]c1=O	Yeast growth tox 46
Cc1ccccc1-c1cc(-c2ccccc2O)n[nH]1	none
O=C(NCC1CCCO1)c1ccccc1 (stereo unspecified)	none
O=C(O)CNC(=O)CCN1C(=O)c2ccccc2C1=O	none
Cc1noc(C)c1C(=O)Nc1ccc2c(c1)CCC2	Yeast eIF2B 65 (no result: Yeast growth tox)
CC(=O)/C=C(\C)Nc1ccc(-c2cnc(-c3ccccc3)o2)cc1	Yeast eIF2B 70.4
CCNc1nc(NC(C)C)nc(NS(=O)(=O)c2ccc(N)cc2)n1	none (no result: Yeast eIF2B)
CCOC(=O)Cc1csc(NC(=O)CCc2ccc(S(=O)(=O)N3CCOCC3)cc2)n1	Yeast eIF2B 57
COC(=O)c1ccc(C(=O)OC)c(NC(=O)CSc2nc(-c3ccco3)cc(C(F)(F)F)n2)c1	none
O=C1c2ccccc2S(=O)(=O)N1CC1CC(c2ccccc2)=NO1 (stereo unspecified)	Yeast growth tox 42
Cc1ccc(NC(=O)CN(c2ccccc2F)S(C)(=O)=O)cc1	none (no result: Yeast growth tox)
O=C(Nc1nc(-c2ccc(S(=O)(=O)N3CCCC3)cc2)cs1)c1cccs1	none (no result: Yeast growth tox)
C#CCOc1ccc(Br)cc1/C=N/O	none
CCOC(=O)CC(=O)CSc1nc(-c2cccnc2)cc(C)c1C#N	none
CCCCCn1c(=O)[nH]c2cc(C(=O)NCc3ccco3)ccc2c1=O	none (no result: Yeast eIF2B)
CCC(C)N1CCCCC1C(=O)Nc1c(C)cc(C)cc1C (stereo unspecified)	none (no result: Yeast growth tox)
CCOc1ccccc1CNc1ccc(N2CCOCC2)c(C(=O)O)c1	none
O=C(Nc1ccccc1)C1CC=CCC1C(=O)OCC1CCCO1 (stereo unspecified)	Yeast growth tox 33
Cc1ccc(S(=O)(=O)Oc2ccc(C(c3c(C)[nH][nH]c3=O)c3c(C)[nH][nH]c3=O)cc2)cc1	none
COc1ccc(Oc2c(-c3ccc(O)cc3O)n[nH]c2C)cc1	none
CCN(CC)c1ncnc2sc(C(=O)N3CCN(c4ccccc4)CC3)c(C)c12	none
CC(=O)Oc1ccc(N2C(=O)C3C(C2=O)C2(C)C=CC3(C)O2)cc1 (stereo unspecified)	Yeast growth tox 61
CCc1ccc(N2CC(C(=O)NCc3ccco3)CC2=O)cc1 (stereo unspecified)	none
COc1ccc(OCCOC(=O)c2ccc(-n3cnnn3)cc2)cc1	none
